# Results taken from ChEMBL document CHEMBL3259575, “Evaluation of a large library of (thiazol-2-yl)hydrazones and analogues as histone acetyltransferase inhibitors: enzyme and cellular studies” (2014).
# Activity calls are given as the source filed them. The calls are words filed in the database; no cut-off is given here.
# Tests used:
# [1] = biological target: Histone acetyltransferase KAT2B (Homo sapiens) (UniProt Q92831); assay: Inhibition of recombinant human PCAF catalytic domain (492 to 658 aa) using histone H3 at 100 uM after 1 hr by radiochemical assay in presence of [acetyl-3H]-acetyl coenzyme A
# [2] = test system: HCT-116; assay: Induction of apoptosis in human HCT116 cells at 100 uM after 30 hrs by FACS analysis relative to control; type: functional
# Outline: (§1)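 Cells cultured at 37 °C, 5% CO2 in RPMI-1640 plus 10% heat-inactivated FBS and antibiotics; treated 30 h; apoptosis read by FACS as the pre-G1 population, compared with untreated control.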
# [3] = biological target: Histone acetyltransferase p300 (Homo sapiens) (UniProt Q09472); assay: Inhibition of recombinant human p300 catalytic domain (1284 to 1673 aa) using histone H3 at 100 uM after 1 hr by radiochemical assay in presence of [acetyl-3H]-acetyl coenzyme A
# [4] = test system: HCT-116; assay: Cell cycle arrest at G1 phase in human HCT116 cells at 100 uM after 30 hrs by propidium iodide-based flow cytometry relative to control; type: functional
# Outline: (§2)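 Cells kept at 37 °C, 5% CO2 in RPMI-1640 with 10% heat-inactivated FBS, penicillin, streptomycin, L-glutamine, amphotericin B; plated at 2 × 10^5 cells/mL, exposed 30 h, then suspended in PBS with 0.1% sodium citrate, 0.1% NP40 and propidium iodide; 30 min room temperature in dark; flow cytometry, cell-cycle phase distribution versus untreated control.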
# [5] = biological target: Histone acetyltransferase p300 (Homo sapiens) (UniProt Q09472); assay: Inhibition of recombinant human p300 catalytic domain (1284 to 1673 aa) using histone H3 at 200 uM after 1 hr by radiochemical assay in presence of [acetyl-3H]-acetyl coenzyme A
# [6] = biological target: Histone acetyltransferase p300 (Homo sapiens) (UniProt Q09472); assay: Inhibition of recombinant human p300 catalytic domain (1284 to 1673 aa) using histone H3 at 400 uM after 1 hr by radiochemical assay in presence of [acetyl-3H]-acetyl coenzyme A
# [7] = test system: U-937; assay: Cell cycle arrest in human U937 cells assessed as reduction in cells at S phase at 100 uM after 30 hrs by propidium iodide-based flow cytometry relative to control; type: functional; outline: as §2
# [8] = test system: U-937; assay: Induction of human U937 cell differentiation assessed as CD11c expression at 100 uM after 30 hrs by propidium iodide-based flow cytometry relative to control; type: functional
# Outline: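 U937 cells treated 30 h, then stained 1 h at 4 °C in dark with PE-conjugated anti-CD11c (mouse IgG1-PE isotype for controls), washed, resuspended in PBS with propidium iodide; flow cytometry, CD11c-positive percentage after subtracting PI-positive dead cells, versus control.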
# [9] = test system: U-937; assay: Cell cycle arrest at G1 phase in human U937 cells at 100 uM after 30 hrs by propidium iodide-based flow cytometry relative to control; type: functional; outline: as §2
# [10] = test system: U-937; assay: Induction of apoptosis in human U937 cells at 100 uM after 30 hrs by FACS analysis relative to control; type: functional; outline: as §1
# [11] = test system: U-937; assay: Induction of apoptosis in human U937 cells at 100 uM after 30 hrs by FACS analysis relative to control relative to CPTH6; type: functional
# [12] = test system: U-937; assay: Induction of apoptosis in human U937 cells at 100 uM after 30 hrs by FACS analysis relative to control in presence of CPTH6; type: functional, cell-based
# Chain of Histone acetyltransferase KAT2B (Homo sapiens) (Q92831 whole entry, looked up, the tested form may be a part): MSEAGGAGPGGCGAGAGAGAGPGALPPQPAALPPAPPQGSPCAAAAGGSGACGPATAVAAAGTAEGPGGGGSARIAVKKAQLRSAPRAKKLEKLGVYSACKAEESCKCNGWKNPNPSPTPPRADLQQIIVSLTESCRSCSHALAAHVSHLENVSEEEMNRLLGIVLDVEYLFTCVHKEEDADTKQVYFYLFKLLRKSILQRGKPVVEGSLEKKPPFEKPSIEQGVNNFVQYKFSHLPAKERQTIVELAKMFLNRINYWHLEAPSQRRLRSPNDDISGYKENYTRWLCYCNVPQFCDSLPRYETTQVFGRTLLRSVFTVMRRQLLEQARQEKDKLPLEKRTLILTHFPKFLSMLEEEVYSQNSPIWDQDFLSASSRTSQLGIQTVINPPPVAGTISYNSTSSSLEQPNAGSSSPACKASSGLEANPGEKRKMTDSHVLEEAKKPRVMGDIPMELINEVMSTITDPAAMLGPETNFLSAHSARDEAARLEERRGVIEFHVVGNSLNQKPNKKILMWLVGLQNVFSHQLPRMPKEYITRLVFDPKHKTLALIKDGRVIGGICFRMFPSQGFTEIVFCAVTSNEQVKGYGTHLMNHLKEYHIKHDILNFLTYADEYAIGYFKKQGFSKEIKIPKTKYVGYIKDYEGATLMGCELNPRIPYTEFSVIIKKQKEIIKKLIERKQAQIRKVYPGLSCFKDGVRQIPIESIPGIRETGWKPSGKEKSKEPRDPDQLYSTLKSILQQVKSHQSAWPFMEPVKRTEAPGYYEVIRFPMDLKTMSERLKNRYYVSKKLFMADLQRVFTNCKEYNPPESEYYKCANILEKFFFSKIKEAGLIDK
# Chain of Histone acetyltransferase p300 (Homo sapiens) (Q09472 whole entry, the tested form may be a part): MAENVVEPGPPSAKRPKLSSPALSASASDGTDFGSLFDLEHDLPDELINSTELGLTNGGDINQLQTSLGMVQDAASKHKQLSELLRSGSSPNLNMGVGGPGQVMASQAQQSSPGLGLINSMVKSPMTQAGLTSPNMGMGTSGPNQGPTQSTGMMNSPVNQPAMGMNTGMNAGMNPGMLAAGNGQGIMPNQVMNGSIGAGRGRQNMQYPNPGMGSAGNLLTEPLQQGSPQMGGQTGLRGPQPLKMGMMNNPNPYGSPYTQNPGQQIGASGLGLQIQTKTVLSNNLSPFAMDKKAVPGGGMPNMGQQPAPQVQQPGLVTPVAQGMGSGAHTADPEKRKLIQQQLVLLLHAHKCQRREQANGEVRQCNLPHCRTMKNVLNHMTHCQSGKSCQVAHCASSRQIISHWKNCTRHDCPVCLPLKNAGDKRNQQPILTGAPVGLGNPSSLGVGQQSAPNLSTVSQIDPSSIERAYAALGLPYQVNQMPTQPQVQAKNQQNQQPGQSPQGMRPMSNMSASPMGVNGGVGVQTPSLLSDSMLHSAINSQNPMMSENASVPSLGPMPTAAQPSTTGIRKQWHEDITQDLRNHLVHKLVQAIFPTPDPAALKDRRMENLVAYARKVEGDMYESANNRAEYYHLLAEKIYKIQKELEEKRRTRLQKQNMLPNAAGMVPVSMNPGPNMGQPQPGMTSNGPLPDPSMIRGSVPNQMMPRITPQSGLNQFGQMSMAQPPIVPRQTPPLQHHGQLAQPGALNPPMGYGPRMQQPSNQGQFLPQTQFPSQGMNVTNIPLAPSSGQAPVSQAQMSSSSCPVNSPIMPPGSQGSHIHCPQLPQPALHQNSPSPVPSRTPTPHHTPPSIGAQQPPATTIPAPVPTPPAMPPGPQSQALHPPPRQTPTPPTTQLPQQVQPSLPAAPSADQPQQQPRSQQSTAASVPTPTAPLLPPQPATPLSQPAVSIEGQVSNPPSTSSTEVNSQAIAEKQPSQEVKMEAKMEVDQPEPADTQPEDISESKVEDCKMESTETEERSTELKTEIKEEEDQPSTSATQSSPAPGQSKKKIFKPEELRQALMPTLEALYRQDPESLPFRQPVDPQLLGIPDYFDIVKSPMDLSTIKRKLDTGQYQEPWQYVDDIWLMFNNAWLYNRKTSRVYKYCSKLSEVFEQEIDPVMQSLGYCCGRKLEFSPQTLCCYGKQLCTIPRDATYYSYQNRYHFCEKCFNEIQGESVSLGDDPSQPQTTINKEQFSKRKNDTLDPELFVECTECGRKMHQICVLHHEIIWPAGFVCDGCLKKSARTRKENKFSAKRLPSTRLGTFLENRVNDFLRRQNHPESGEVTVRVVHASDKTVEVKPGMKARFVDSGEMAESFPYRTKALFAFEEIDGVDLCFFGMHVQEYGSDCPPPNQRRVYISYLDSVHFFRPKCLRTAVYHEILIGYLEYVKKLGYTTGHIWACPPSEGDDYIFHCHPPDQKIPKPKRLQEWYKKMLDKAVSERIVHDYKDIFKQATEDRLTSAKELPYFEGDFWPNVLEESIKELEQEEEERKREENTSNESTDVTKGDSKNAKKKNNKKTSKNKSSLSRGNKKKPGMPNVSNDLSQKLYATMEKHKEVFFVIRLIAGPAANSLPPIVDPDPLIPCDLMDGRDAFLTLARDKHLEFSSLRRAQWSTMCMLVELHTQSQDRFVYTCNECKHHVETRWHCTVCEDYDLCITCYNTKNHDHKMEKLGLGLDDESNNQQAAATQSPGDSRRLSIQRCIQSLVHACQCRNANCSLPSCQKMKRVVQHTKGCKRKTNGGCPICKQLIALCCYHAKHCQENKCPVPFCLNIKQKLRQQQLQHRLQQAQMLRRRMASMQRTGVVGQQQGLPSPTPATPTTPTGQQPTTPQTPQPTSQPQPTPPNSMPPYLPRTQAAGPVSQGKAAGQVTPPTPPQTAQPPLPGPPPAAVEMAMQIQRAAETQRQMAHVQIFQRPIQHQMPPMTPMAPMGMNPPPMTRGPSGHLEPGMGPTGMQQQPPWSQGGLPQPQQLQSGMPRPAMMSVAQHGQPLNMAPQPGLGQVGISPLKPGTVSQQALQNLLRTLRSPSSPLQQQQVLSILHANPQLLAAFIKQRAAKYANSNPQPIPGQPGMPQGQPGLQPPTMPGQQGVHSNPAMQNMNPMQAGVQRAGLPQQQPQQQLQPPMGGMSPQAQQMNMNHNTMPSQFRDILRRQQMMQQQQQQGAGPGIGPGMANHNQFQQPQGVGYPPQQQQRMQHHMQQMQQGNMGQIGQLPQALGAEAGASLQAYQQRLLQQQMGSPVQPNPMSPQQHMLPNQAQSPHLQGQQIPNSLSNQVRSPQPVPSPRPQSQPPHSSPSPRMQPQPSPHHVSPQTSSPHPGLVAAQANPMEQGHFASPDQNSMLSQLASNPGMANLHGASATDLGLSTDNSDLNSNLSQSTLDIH
SMILES,inhibition [1] [%],inhibition [3] [%],inhibition [5] [%],inhibition [6] [%],Activity [2] [%],Activity [4],Activity [7],Activity [8],Activity [9],Activity [10] [%],fold change (FC) [11],Activity [12]
CC(C)=NNc1nc(-c2cccc([N+](=O)[O-])c2)cs1,7,33,54,76,10,Active,–,–,–,–,–,–
C/C(=N/Nc1nc(-c2ccc(Cl)cc2)cs1)c1ccccn1,10,51,69,87,–,–,Active,Active,Active,–,–,–
Clc1ccc(-c2csc(N/N=C\c3c[nH]c4ccccc34)n2)cc1,0,61,79,97,10,–,–,Active,–,44,1.5,Active

# Second part, led by results:
inhibition [1] [%],inhibition [3] [%],inhibition [5] [%],inhibition [6] [%],SMILES,Activity [2] [%],Activity [4],Activity [7],Activity [8],Activity [9],Activity [10] [%],fold change (FC) [11],Activity [12]
13,41,52,69,CC1CC/C(=N/Nc2nc(-c3cc4ccccc4oc3=O)cs2)C1 (stereo not drawn),–,Active,–,–,–,–,–,–
11,62,86,97,C/C(=N/Nc1nc(-c2ccc(Cl)cc2)cs1)c1cc2ccccc2oc1=O,10,–,–,Active,–,44,1.5,Active
12,35,62,91,Fc1ccc(-c2csc(NN=C3CCCC3)n2)cc1,10,Active,Active,Active,Active,44,1.5,Active
